Source: PubChem
Pf Dd2 inh: inhibitors of Plasmodium falciparum Dd2 growth; activity change, % at 10 µM; P. falciparum Dd2 growth, SYBR Green, 72 h; active compounds read low; 2.3% of 94,000 active; in the data active = activity change below about -80%; inconclusive = no clear call, values can overlap the other calls
IDH1 mut inh: IDH1 R132H (human) inhibition | IDH1 R132H reductase, diaphorase/resazurin fluorescence, 60 min | inhibition, % at 10 µM | 0.18% of 70,000 active | AID 624101; in the data active = inhibition above about 34%; inconclusive = no clear call, values can overlap the other calls; inactive = below about 11%;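 note: 0% = DMSO and 100% = no enzyme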
Target sequence (O75874 whole entry R132H): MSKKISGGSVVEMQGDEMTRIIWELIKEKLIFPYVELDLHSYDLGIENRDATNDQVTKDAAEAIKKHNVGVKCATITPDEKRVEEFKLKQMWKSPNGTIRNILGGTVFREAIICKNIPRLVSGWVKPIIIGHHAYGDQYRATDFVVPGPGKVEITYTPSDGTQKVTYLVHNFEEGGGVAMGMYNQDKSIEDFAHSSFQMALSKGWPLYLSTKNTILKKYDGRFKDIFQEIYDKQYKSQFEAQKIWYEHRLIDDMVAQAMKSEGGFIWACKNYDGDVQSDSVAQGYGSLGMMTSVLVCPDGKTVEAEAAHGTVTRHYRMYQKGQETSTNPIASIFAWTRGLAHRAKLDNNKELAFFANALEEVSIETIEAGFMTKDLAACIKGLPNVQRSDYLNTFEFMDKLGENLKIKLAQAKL
KDM4C inh: inhibitors of human demethylase GASC-1 KDM4C | AID 720574 | Q9H3R0 | GST-KDM4C 2-372, H3K9me3 peptide, LANCE TR-FRET | 0.15% of 96,000 active | inhibition, % at 12.5 µM;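 active = mean replicate inhibition above about 25%, with at least 55% of replicates also reaching it, limit read from the data, passing the limit was not always enough; inconclusive = only one of those two conditions met; inactive = neither condition met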
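System: N-terminal GST-fused human GASC-1 (KDM4C) fragment, residues 2-372; amount: enzyme final amount 10 nM; incubation: reaction 30 min RT, detection step 1 h RT; medium: HEPES buffer, pH 7.5, plus ascorbate; technique: LANCE TR-FRET, Eu antibody, ULight-streptavidin, EDTA, ex 340 nm, em 618/671 nm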
T cruzi growth-1: inhibitors of T. cruzi proliferation; T. cruzi beta-gal in NIH3T3, GalScreen luminescence, 90 h; inhibition, % at 8.34 µM; 5.9% of 77,000 active; AID 624255;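 active = mean inhibition above about 93%, with at least 55% of replicates each passing it, limit read from the data, passing the limit was not always enough; inconclusive = only one of those two conditions holds; inactive = neither condition holds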
T cruzi growth-2: Trypanosoma cruzi proliferation inhibition; 72% of 5,600 active; AID 651739; shares compounds with T cruzi growth-1; inhibition, % at 8.35 µM; T. cruzi beta-gal in NIH3T3, GalScreen luminescence, 90 h;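 active = mean replicate inhibition above about 95% and at least 55% of replicates individually reaching it, limit read from the data; inconclusive = only one of the two criteria is met; inactive = neither criterion is met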
T cruzi growth-3: inhibitors of T. cruzi proliferation | shares compounds with T cruzi growth-1 | T. cruzi beta-gal in NIH3T3, GalScreen luminescence, 90 h | inhibition, % at 2.09 µM | 21% of 5,600 active | AID 651740;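 active = mean inhibition above about 95%, with at least 55% of replicates also reaching it, limit read from the data; inconclusive = meets just one of the two conditions; inactive = meets neither condition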;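 note: plate controls were neutral control median for no effect and positive control median for full effect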
3T3 cytotox: NIH/3T3 (mouse) viability loss; shares compounds with T cruzi growth-1; cytotoxicity (signal decrease), % at 8.35 µM; NIH/3T3 viability, CellTiter-Glo ATP luminescence, 90 h; 14% of 5,600 active; AID 651742;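 active = mean signal decrease across replicates above about 35% based on untreated-well scatter, with enough replicates individually passing, limit read from the data; inconclusive = no rule stated though some were filed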;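 note: 0% = median of neutral control wells and 100% = median of positive control wells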
NIH3T3 tox 2: kills mouse NIH/3T3 fibroblasts | shares compounds with T cruzi growth-1 | 56% of 5,600 active | NIH/3T3 viability, CellTiter-Glo ATP luminescence, 90 h | inhibition, % at 24.9 µM;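 active = mean loss of cell viability signal at or above a set limit, and enough replicates individually reaching it; inconclusive = meets only the mean limit or only the replicate share; inactive = meets neither condition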;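 note: 0% = median of neutral control wells and 100% = median of positive control wells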
Numbers without * were called inactive; ? = inconclusive; . = no result given; + = active, no number; ! = not confirmed by another sample. Shown are actives, neighbours in structure and some others; about 5.8% of the full set was active somewhere.

SMILES	Pf Dd2 inh	IDH1 mut inh	KDM4C inh	T cruzi growth-1	T cruzi growth-2	T cruzi growth-3	3T3 cytotox	NIH3T3 tox 2
CC1OC(=O)CC2C(C(=O)O)=CC3(O)CC(C)(C)CC123 (stereo unspecified)	.	0.4	.	.	.	.	.	.
CC(C)(C)[S@](=O)N1Cc2cc(C(=O)NCc3ccncc3)nc(-c3cccc(-c4cccc(C#N)c4)c3)c2[C@@H]1CCO	-66.2	-0.1	-1.0	71.8	.	.	.	.
C[C@@H]1CCCCO[C@@H](CN(C)Cc2ccccc2)[C@@H](C)CN([C@H](C)CO)C(=O)c2cc(NC(=O)Nc3ccc(C(F)(F)F)cc3)ccc2O1	31.6	.	-0.4	?	89.4	115.3*	29.2	11.8
OC[C@@H]1[C@@H](c2ccc(-c3ccccc3F)cc2)[C@H]2CN(Cc3cncnc3)CCCCN12	-13.0	.	-0.4	46.0	.	.	.	.
OC[C@@H]1[C@@H](c2ccc(C#CC3(O)CCCC3)cc2)[C@H]2CN(Cc3ccccc3F)CCCCN12	-25.7	.	-1.2	105.1*	67.3	20.5	1.3	58.1*
C[C@H](CO)N1C[C@H](C)[C@@H](CN(C)Cc2ccc(C(=O)Nc3ccccc3N)cc2)Oc2c(NC(=O)Nc3ccc4c(c3)OCO4)cccc2C1=O	-87.9*	.	-1.1	107.1*	102.6*	88.3	-0.9	53.6*
O=S(=O)(Cc1ccccc1)N1CCCCN2[C@H](C1)[C@H](c1ccc(-c3ccc(F)cc3)cc1)[C@@H]2CO	7.3	.	0.1	110.1*	101.4*	40.7	13.7	104.8*
CC(C)CC#Cc1ccc([C@@H]2[C@H]3CN(S(=O)(=O)Cc4ccccc4)CCCCN3[C@H]2CO)cc1	-57.4	.	4.9	104.5*	98.5*	105.4*	23.7	105.8*
CN(C)CC#Cc1ccc([C@H]2[C@H](CO)N3CCCCN(C(=O)CN(C)C)C[C@@H]23)cc1	-89.3*	.	3.3	?	75.6	16.2	15.0	25.1
Cc1ccc(S(=O)(=O)Nc2ccc3c(c2)C(=O)N([C@@H](C)CO)C[C@H](C)[C@H](CN(C)Cc2ccc4c(c2)OCO4)OCCCC[C@@H](C)O3)cc1	-69.9	.	-0.5	31.0	.	.	.	.
C[C@@H](O)C#Cc1ccc([C@H]2[C@@H](CO)N3CCCCN(S(=O)(=O)Cc4ccccc4)C[C@H]23)cc1	-16.5	.	-0.7	45.3	.	.	.	.
CO[C@H]1CN(C)C(=O)c2cc(NS(=O)(=O)c3ccc(Cl)cc3)ccc2OC[C@@H](C)N(C)C[C@H]1C	-4.4	0.4	1.8	16.1	.	.	.	.
COc1ccc(S(=O)(=O)N(C)C[C@H]2OCCCC[C@@H](C)Oc3ccc(NC(=O)Nc4ccccc4)cc3C(=O)N([C@H](C)CO)C[C@@H]2C)cc1	-8.9	.	0.2	-53.2	.	.	.	.
C[C@@H]1CN([C@@H](C)CO)C(=O)c2cccc(NS(C)(=O)=O)c2O[C@@H]1CN(C)S(=O)(=O)c1cccs1	-14.7	0.5	-0.1	-25.3	.	.	.	.
CCS(=O)(=O)Nc1ccc2c(c1)C(=O)N(C)C[C@@H](OC)[C@H](C)CN(Cc1ccccn1)[C@@H](C)CO2	40.3	0.4	1.9	98.8*	-24.9	-32.4	-5.9	4.1
C[C@H](O)C#Cc1ccc2c(c1)O[C@H](CN(C)Cc1ccncc1)[C@@H](C)CN([C@@H](C)CO)S2(=O)=O	-61.5	.	-0.9	70.9	.	.	.	.
CO[C@@H](CN(C)S(=O)(=O)c1ccc(F)cc1)[C@@H](C)CN([C@@H](C)CO)S(=O)(=O)c1cccc(Cl)c1	-28.2	0.2	-0.2	108.9*	82.1	10.8	25.7	52.9*
O=C(c1cccc(F)c1)N1CCCCN2[C@H](CO)[C@H](c3ccc(/C=C/c4ccccc4)cc3)[C@@H]2C1	-73.0	.	-0.1	113.8*	100.3*	110.0*	33.9	99.2*
COc1ccccc1CNC(=O)C[C@H]1CC[C@H]2[C@@H](COC[C@H](O)CN2Cc2ccc3c(c2)OCO3)O1	-22.5	.	1.5	104.0*	43.3	19.6	10.5	15.0
C[C@@H]1CCCCO[C@H](CN(C)S(=O)(=O)c2ccc(Cl)cc2)[C@H](C)CN([C@@H](C)CO)C(=O)c2cc(N(C)C)ccc2O1	-23.0	1.7	-0.9	86.3	.	.	.	.
C[C@H]1CCCCO[C@H](CN(C)C(=O)Nc2ccc3c(c2)OCO3)[C@@H](C)CN([C@@H](C)CO)C(=O)c2cc(NS(=O)(=O)c3cccs3)ccc2O1	-51.2	.	-0.5	22.7	.	.	.	.
CN(C)C(=O)c1cccc(-c2ccc3c(c2)[C@H]2[C@H](CCN2C(=O)C2CC2)[C@@H](CO)N3)c1	-94.0*	.	6.4	111.7*	93.5	48.4	-8.4	-6.6
O=C(C1CCOCC1)N1CC(=O)N2[C@H](CO)[C@@H](c3ccc(/C=C/c4ccccc4)cc3)[C@@H]2C1	5.0	.	0.0	.	.	.	.	.
CN(C)CC#Cc1cccc(-c2nc(C(=O)NCc3ccc4c(c3)OCO4)cc3c2[C@@H](CCO)N(S(=O)C(C)(C)C)C3)c1 (stereo partly specified)	.	.	.	112.2*	110.2*	108.3*	5.8	21.1
C[C@H](CO)N1C[C@H](C)[C@H](CN(C)Cc2ccc3c(c2)OCO3)Oc2cc(C#CCN(C)C)ccc2S1(=O)=O	?	0.0	0.5	76.4	.	.	.	.
SMILES	Pf Dd2 inh	IDH1 mut inh	KDM4C inh	T cruzi growth-1	T cruzi growth-2	T cruzi growth-3	3T3 cytotox	NIH3T3 tox 2
C[C@H](CO)N1C[C@H](C)[C@H](CN(C)C(=O)Nc2ccc3c(c2)OCO3)Oc2ncc(C#CC(C)(C)O)cc2C1=O	20.2	0.3	1.1	-60.9	.	.	.	.
CC(=O)N1[C@H](C(=O)Nc2nccs2)[C@@H](CO)[C@@H]2Cn3c(ccc(/C=C/c4ccccc4)c3=O)[C@@H]21	.	.	-3.7	-31.7	.	.	.	.
O=C(C1CCOCC1)N1CC[C@@H]2[C@H]1c1cc(-c3cccc(F)c3)ccc1N[C@@H]2CO	4.8	.	-1.2	49.2	.	.	.	.
C[C@H](O)C#Cc1ccc2c(c1)O[C@@H](CN(C)Cc1ccc(-c3ccccc3)cc1)[C@H](C)CN([C@@H](C)CO)S2(=O)=O	-45.2	-0.5	-2.6	113.1*!	100.8*	99.0*	114.4*	107.7*
C[C@H](CO)N1C[C@H](C)[C@H](CN(C)C(=O)c2cnccn2)Oc2cc(Br)ccc2S1(=O)=O	14.8	-1.7	1.1	23.8	.	.	.	.
CCCNC(=O)[C@H]1[C@H](CO)[C@H]2Cn3c(ccc(C4=CCCCC4)c3=O)[C@@H]1N2C(=O)CC	13.9	.	2.9	5.6	.	.	.	.
COCC#Cc1ccc([C@H]2[C@H](CO)N3CCCCN(S(=O)(=O)c4ccc(OC)cc4)C[C@@H]23)cc1	-57.0	.	-0.6	?	99.8*	39.5	-0.9	11.4
O=C(C1CCC1)N1CCCCN2[C@H](CO)[C@@H](c3ccc(-c4ccncc4)cc3)[C@H]2C1	26.5	.	14.9	98.0*	100.0*	16.0	-7.5	5.1
CCCNC(=O)N(C)C[C@@H]1Oc2cc(-c3ccncc3)ccc2S(=O)(=O)N([C@@H](C)CO)C[C@H]1C	37.8	0.9	1.1	110.8*	96.8*	85.1	2.2	9.8
Cc1noc(C)c1NC(=O)N(C)C[C@@H]1OCCCC[C@@H](C)Oc2ccc(NC(=O)Nc3ccc4c(c3)OCO4)cc2C(=O)N([C@H](C)CO)C[C@@H]1C	55.2	4.7	0.1	-19.0	.	.	.	.
